pIC50: −log10 of the molar value. ≈ marks a conversion by molar mass, not a printed value. Calls of active or inactive are those of the source. No cut-off for these calls is given here.
Assays:
Insulin-degrading enzyme = biological target: T1, Insulin-degrading enzyme (Homo sapiens, UniProt P14735); assay: (§1) Inhibition of human recombinant IDE-mediated amyloid beta (16 to 23) hydrolysis using ATTO 655-Cys-Lys-Leu-Val-Phe-Phe-Ala-Glu-Asp-Trp as substrate preincubated for 10 mins measured after 30 mins by spectrophotometer analysis
T1 sequence (P14735 whole entry): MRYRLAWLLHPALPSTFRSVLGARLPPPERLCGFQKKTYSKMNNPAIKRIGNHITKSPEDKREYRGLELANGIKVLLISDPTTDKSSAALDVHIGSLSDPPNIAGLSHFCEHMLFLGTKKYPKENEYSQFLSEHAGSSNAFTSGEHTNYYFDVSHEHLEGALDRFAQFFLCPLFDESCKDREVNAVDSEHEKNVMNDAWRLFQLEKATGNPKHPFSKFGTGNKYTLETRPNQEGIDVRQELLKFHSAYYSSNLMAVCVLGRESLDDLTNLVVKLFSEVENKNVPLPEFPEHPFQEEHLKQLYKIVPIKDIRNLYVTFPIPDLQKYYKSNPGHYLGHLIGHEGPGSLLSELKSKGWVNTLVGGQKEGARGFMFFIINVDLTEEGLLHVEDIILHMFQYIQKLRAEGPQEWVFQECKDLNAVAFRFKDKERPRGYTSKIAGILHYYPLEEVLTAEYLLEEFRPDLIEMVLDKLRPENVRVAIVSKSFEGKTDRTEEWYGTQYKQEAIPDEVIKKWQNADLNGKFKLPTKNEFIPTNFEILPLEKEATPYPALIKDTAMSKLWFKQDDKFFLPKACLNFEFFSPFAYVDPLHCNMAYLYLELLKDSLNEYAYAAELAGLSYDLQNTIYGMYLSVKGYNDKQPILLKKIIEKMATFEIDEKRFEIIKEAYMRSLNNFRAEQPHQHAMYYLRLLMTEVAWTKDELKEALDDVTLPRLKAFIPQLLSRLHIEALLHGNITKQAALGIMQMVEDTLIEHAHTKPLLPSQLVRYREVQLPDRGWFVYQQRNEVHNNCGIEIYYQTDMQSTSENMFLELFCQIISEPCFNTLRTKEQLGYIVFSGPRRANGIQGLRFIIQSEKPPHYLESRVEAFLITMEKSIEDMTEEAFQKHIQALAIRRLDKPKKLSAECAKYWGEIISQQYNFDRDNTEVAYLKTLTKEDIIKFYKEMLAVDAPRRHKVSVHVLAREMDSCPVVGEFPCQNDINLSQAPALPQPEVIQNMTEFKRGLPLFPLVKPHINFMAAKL

[1] = Half life in mouse plasma at 10 uM by LC-MS/MS analysis; assay type: ADME, cell-free
[2] = Solubility of the compound in PBS at pH 7.4; assay type: physicochemical
[3] = biological target: Angiotensin-converting enzyme (Homo sapiens, UniProt P12821); assay: Inhibition of human ACE-mediated amyloid beta hydrolysis
Angiotensin-converting enzyme, sequence (P12821 whole entry): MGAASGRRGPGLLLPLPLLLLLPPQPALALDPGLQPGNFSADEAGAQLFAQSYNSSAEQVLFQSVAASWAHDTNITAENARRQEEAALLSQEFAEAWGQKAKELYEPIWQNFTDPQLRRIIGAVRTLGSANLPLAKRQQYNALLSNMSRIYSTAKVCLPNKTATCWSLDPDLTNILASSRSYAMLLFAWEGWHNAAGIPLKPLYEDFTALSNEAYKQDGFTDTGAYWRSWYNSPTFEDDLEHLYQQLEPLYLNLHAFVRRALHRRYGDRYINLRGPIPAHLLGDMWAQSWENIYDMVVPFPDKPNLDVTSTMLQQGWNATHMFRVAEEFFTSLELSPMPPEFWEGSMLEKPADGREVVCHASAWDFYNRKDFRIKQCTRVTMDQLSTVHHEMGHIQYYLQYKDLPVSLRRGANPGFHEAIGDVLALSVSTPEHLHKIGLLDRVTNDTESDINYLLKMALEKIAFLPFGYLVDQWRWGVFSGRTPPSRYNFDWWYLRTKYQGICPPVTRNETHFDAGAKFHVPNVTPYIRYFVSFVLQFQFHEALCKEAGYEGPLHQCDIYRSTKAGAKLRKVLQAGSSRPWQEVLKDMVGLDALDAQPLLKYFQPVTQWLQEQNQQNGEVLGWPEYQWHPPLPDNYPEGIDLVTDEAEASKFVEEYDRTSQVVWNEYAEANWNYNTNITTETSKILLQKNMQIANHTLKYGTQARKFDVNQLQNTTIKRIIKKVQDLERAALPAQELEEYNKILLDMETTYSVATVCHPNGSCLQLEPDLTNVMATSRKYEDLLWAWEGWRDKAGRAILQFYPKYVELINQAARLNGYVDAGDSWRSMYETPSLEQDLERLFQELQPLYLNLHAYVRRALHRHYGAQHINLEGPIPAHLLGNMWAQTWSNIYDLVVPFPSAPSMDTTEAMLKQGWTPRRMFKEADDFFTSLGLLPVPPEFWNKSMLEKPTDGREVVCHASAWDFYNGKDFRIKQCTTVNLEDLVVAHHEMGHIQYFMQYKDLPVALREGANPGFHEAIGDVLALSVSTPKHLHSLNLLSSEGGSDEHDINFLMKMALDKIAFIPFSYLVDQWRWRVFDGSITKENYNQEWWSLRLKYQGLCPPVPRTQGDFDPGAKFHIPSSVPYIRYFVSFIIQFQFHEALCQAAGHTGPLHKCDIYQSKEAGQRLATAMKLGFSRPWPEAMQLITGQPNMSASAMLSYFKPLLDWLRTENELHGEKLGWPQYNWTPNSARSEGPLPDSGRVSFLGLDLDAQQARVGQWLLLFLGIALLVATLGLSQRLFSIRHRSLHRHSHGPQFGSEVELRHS

[4] = Half life in human liver microsomes at 1 uM by LC-MS/MS analysis; assay type: ADME
Interstitial collagenase = biological target: T2, Interstitial collagenase (Homo sapiens, UniProt P03956); assay: Inhibition of human recombinant MMP1-mediated amyloid beta hydrolysis using DNP-Pro-Cha-Gly- Cys(Me)-His-Ala- Lys(n-Me-Abz)-NH2 as substrate after 40 mins by fluorimetry assay
T2 sequence (P03956 whole entry): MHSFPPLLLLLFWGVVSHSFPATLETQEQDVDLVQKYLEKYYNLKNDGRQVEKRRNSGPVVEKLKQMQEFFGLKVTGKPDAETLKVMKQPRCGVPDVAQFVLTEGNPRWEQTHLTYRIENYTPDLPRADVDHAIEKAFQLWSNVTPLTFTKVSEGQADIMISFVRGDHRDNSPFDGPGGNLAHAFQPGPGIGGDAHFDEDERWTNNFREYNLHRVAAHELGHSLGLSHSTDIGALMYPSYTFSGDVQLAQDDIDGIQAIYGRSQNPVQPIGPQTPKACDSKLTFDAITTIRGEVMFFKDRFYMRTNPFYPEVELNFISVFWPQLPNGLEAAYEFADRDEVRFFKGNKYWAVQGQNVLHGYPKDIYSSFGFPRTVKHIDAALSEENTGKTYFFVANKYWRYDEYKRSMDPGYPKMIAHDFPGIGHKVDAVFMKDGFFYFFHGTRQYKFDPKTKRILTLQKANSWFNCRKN

[5] = biological target: Disintegrin and metalloproteinase domain-containing protein 17 (Homo sapiens, UniProt P78536); assay: Inhibition of human recombinant TACE-mediated amyloid beta hydrolysis after 5 mins by fluorimetry assay
Disintegrin and metalloproteinase domain-containing protein 17, sequence (P78536 whole entry, the tested form may be a part): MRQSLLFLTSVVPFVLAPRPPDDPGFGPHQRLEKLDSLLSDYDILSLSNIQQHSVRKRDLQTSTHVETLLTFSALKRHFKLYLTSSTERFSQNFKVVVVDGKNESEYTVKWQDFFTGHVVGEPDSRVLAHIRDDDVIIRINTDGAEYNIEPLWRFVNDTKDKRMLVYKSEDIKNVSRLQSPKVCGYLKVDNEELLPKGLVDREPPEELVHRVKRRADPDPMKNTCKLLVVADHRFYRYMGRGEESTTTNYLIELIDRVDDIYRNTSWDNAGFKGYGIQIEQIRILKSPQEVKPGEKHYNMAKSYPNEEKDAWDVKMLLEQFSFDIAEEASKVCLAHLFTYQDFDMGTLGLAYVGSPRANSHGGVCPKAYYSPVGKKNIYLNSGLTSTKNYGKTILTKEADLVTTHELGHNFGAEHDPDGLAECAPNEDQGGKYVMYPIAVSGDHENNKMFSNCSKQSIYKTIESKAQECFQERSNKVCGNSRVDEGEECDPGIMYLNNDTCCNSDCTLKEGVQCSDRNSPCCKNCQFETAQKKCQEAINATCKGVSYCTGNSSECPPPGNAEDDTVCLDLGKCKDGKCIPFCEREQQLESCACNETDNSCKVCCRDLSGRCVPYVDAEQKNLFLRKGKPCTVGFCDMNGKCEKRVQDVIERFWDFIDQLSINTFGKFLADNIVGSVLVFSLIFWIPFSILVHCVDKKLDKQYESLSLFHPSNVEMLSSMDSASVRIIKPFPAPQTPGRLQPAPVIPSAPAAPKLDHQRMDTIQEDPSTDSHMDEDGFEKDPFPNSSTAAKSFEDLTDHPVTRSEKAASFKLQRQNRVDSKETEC

[6] = Half life in IHH cell culture medium at 10 uM by LC-MS/MS analysis; assay type: physicochemical, HH
Method in brief: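 Stability measured in William's E medium with 10% fetal calf serum.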

[7] = biological target: T3, Endothelin-converting enzyme 1 (Homo sapiens, UniProt P42892); assay: Inhibition of human recombinant ECE1-mediated amyloid beta hydrolysis after 45 mins by fluorimetry assay
T3 sequence (P42892 whole entry): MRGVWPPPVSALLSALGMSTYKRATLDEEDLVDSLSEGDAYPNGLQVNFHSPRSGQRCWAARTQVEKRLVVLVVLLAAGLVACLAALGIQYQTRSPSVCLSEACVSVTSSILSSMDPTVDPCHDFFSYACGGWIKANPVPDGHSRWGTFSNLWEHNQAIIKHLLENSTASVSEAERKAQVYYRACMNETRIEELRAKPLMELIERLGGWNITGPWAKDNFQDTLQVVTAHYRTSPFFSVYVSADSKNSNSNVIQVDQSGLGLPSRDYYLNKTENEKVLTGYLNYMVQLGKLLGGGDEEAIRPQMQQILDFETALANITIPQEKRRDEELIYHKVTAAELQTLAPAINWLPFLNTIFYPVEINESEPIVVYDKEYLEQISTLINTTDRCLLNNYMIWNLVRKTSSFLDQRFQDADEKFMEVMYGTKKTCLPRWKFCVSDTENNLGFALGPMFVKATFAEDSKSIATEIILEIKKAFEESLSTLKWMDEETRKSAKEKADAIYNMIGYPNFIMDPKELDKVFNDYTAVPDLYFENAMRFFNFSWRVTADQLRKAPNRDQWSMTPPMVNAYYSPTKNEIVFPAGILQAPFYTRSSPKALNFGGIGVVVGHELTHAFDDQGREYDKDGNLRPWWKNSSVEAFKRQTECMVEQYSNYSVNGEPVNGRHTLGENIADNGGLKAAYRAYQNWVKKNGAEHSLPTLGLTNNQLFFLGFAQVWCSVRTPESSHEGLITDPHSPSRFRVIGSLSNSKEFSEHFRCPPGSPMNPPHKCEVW

Collagenase 3 = Collagenase 3 (Homo sapiens, UniProt P45452); assay: Inhibition of human recombinant MMP13-mediated amyloid beta hydrolysis after 10 mins by fluorimetry assay
[8] = PBS-octanol partition coefficient, log D of the compound; assay type: physicochemical
[9] = biological target: Angiotensin-converting enzyme 2 (Homo sapiens, UniProt Q9BYF1); assay: Inhibition of human recombinant ACE2-mediated amyloid beta hydrolysis using Mca-Tyr-Val-Ala-Asp-Pro-Ala-Lys-(DNP)-OH as substrate after 20 mins by fluorimetry assay
Angiotensin-converting enzyme 2, sequence (Q9BYF1 whole entry): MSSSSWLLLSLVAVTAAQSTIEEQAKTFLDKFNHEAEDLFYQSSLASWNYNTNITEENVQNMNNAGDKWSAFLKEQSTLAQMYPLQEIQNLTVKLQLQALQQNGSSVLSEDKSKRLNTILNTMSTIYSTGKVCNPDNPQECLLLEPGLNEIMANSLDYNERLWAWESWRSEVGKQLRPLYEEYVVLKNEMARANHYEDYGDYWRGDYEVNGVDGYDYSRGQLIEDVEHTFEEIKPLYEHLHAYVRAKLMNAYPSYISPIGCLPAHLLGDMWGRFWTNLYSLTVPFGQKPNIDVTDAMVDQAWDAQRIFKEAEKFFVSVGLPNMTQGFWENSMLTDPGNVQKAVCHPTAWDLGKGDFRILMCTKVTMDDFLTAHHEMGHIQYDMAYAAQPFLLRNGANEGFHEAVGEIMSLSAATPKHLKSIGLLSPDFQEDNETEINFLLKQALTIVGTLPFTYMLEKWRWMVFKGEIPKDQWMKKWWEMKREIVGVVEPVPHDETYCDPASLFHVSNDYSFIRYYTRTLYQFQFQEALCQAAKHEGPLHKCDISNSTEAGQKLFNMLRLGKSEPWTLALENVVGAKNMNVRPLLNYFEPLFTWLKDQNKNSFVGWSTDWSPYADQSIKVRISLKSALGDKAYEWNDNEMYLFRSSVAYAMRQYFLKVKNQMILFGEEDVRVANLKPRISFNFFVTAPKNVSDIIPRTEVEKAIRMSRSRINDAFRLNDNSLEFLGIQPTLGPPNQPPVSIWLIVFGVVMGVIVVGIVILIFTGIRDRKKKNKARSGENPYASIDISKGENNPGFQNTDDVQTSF

Neprilysin = Neprilysin (Homo sapiens, UniProt P08473); assay: Inhibition of human NEP-mediated amyloid beta hydrolysis
Neprilysin, sequence (P08473 whole entry): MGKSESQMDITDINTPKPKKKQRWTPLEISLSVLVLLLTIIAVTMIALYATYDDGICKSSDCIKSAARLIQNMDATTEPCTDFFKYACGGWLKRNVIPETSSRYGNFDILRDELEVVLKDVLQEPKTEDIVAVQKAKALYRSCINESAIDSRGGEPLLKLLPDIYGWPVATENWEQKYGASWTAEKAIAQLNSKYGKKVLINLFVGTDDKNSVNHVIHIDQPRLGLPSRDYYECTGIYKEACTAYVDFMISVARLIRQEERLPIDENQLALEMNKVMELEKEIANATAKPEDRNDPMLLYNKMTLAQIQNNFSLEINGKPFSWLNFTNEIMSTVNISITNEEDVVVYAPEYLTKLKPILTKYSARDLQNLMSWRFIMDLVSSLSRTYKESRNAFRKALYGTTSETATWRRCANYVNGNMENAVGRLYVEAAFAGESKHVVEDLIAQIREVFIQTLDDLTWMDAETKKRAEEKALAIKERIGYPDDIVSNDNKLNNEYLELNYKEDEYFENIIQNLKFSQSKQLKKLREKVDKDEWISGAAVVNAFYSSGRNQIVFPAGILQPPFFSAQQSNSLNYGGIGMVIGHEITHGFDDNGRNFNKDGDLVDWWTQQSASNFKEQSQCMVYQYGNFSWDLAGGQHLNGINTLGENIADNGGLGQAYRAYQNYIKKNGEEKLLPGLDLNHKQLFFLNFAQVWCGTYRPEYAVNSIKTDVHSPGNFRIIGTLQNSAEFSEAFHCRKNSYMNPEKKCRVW

[10] = biological target: Insulin-degrading enzyme (Homo sapiens) (UniProt P14735); assay: as §1
[11] = biological target: Insulin-degrading enzyme (Homo sapiens) (UniProt P14735); assay: Competitive inhibition of human recombinant IDE-mediated amyloid beta (16 to 23) hydrolysis using ATTO 655-Cys-Lys-Leu-Val-Phe-Phe-Ala-Glu-Asp-Trp as substrate
Method in brief: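 Human recombinant IDE (1.87 ng/μL) preincubated 10 min at 37 °C with compound in 50 mM Hepes, 100 mM NaCl, pH 7.4. Reaction started with quenched ATTO 655-labelled peptide substrate (5 μM final), 1% DMSO final. Fluorescence read after 30 min (ex 635, em 750 nm). 8-point dose-response curves, average of at least three independent measurements. EDTA reference (2 mM).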

[12] = biological target: Insulin-degrading enzyme (Homo sapiens) (UniProt P14735); assay: Reversible inhibition of human recombinant IDE-mediated amyloid beta (16 to 23) hydrolysis using ATTO 655-Cys-Lys-Leu-Val-Phe-Phe-Ala-Glu-Asp-Trp as substrate at 20 uM preincubated for 20 mins measured measured after 100 fold dilution by spectrophotometer analysis

COC(=O)[C@H](Cc1c[nH]cn1)NC(=O)CN(CCCc1ccccc1)CC(=O)O
pIC50 (Insulin-degrading enzyme): 6.22

CNC(=O)[C@H](Cc1c[nH]cn1)NC(=O)CN(CCCc1ccccc1)CC(=O)O
half-life at 10 µM [1]: > 48 h | solubility [2]: 68 µM (≈ 27.3 µg/mL) | pIC50 [3]: < 4.00 | half-life at 1 µM [4]: > 0.667 h | pIC50 (Interstitial collagenase): < 4.00 | pIC50 [5]: < 4.00 | half-life at 10 µM [6]: > 24 h | pIC50 [7]: < 4.00 | pIC50 (Collagenase 3): < 4.00 | logD [8]: -1.4 | pIC50 [9]: < 4.00 | pIC50 (Neprilysin): < 4.00

COC(=O)[C@H](Cc1c[nH]cn1)NC(=O)CN(CC(=O)O)Cc1ccccc1
inhibition [10]: Dose-dependent effect | inhibition [11]: Active | inhibition [12]: Active

Reference: ChEMBL document CHEMBL3232818, “Imidazole-derived 2-[N-carbamoylmethyl-alkylamino]acetic acids, substrate-dependent modulators of insulin-degrading enzyme in amyloid-β hydrolysis” (Eur J Med Chem, 2014)
